Data: ChEMBL document CHEMBL1149263, “Structure-activity relationships in platelet-activating factor. 12. Synthesis and biological evaluation of platelet-activating factor antagonists with anti-HIV-1 activity” (J Med Chem, 2004)

What was measured:
[1] = Cytotoxicity against human MDM cells by neutral red staining; format: cell-based
In short: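 Fifty percent cytotoxic concentration in monocyte-derived macrophages, assessed by neutral red staining.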

[2] = test system: Human immunodeficiency virus 1; test: Antiviral activity against HIV1 BAL in human MDM cells; format: functional, organism-based; conditions: Human immunodeficiency virus 1, BAL
In short: (§1)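 Monocyte-derived macrophages were infected with the macrophage-tropic HIV-1/Ba-L strain. HIV-1 replication was read as reverse transcriptase activity in culture supernatants. Values come from a single measurement.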

Plasma = test: Inhibition of PAF-induced platelet aggregation in rabbit platelet-rich plasma; format: functional; conditions: Oryctolagus cuniculus
In short: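 Rabbit platelet-rich plasma was prepared from New Zealand rabbit auricular-artery blood collected in 3.8% citrate (pH 7.4) and spun 15 min at 1200 rpm. Antagonists in EtOH (10⁻² to 10⁻⁷ M) were added to stirred PRP for 2 min, then challenged with 2.5 nM PAF. Aggregation was followed by light transmission against a PAF-alone control. IC50 was taken from dose–response curves (five or six determinations).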

[3] = Cytotoxicity against human MDM cells by neutral red staining at 10 uM; format: cell-based
[4] = Cytotoxicity against human MDM cells by neutral red staining at 1 uM; format: cell-based
[5] = Half life in Sprague-Dawley rat at 500 mg/kg, po normalized to 1 mg/kg; format: ADME, organism-based; conditions: in vivo
In short: (§2)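 Single dose given to male Sprague–Dawley rats, three animals. Each animal received 100 mg/kg iv and 500 mg/kg orally. Plasma Cmax, t1/2, AUC and oral bioavailability were determined, and all parameters were normalized to a 1 mg/kg dose so the two routes could be compared.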

[6] = Half life in Sprague-Dawley rat at 100 mg/kg, iv normalized to 1 mg/kg; format: ADME, organism-based; conditions: in vivo; in short: as §2
[7] = Partition coefficient, log P of the compound; format: physicochemical; conditions: octanol/water
Rattus norvegicus [8] = test: Cmax in Sprague-Dawley rat at 100 mg/kg, iv normalized to 1 mg/kg; format: ADME, organism-based; design: dose 100 mg/kg, route intravenous; conditions: in vivo; in short: as §2
Rattus norvegicus [9] = test: AUC in Sprague-Dawley rat at 100 mg/kg, iv normalized to 1 mg/kg; format: ADME, organism-based, Plasma; conditions: in vivo; in short: as §2
Rattus norvegicus [10] = test: Cmax in Sprague-Dawley rat at 500 mg/kg, po normalized to 1 mg/kg; format: ADME, organism-based; design: dose 500 mg/kg, route oral; conditions: in vivo; in short: as §2
Rattus norvegicus [11] = test: AUC in Sprague-Dawley rat at 500 mg/kg, po normalized to 1 mg/kg; format: ADME, organism-based, Plasma; conditions: in vivo; in short: as §2
[12] = Bioavailability in Sprague-Dawley rat at 500 mg/kg, po normalized to 1 mg/kg; format: ADME, organism-based; conditions: in vivo; in short: as §2
Mus musculus = species on record: Mus musculus; test: Blood-brain transfer coefficient in OF1 mouse by in situ brain perfusion method; format: ADME, organism-based; conditions: in vivo
In short: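 In situ brain perfusion in anaesthetized mice (ip xylazine 8 mg/kg, ketamine 140 mg/kg) through a right common carotid catheter. Perfusate was bicarbonate-buffered saline with 9 mM D-glucose, gassed 95% O2/5% CO2, pH 7.4, 37 °C, carrying [³H]tracer at 0.3–0.4 μCi/mL, with [¹⁴C]sucrose as vascular marker. Brain distribution volume was computed from right-hemisphere radioactivity; five animals.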

[13] = test system: Human immunodeficiency virus 1; test: Inhibition of HIV1 BAL replication in MDM cells assessed by measuring reverse transcriptase at 100 uM; format: functional; conditions: Human immunodeficiency virus 1, BAL; in short: as §1

Row | SMILES | IC50 [2] | IC50 (Plasma) | CC50 [1] | further results
1 | CCN(CC)C(=S)OCC1CN(C(=O)c2cc(OC)c(OC)c(OC)c2)CCN1C(=O)c1cc(OC)c(OC)c(OC)c1 (stereo not drawn) | – | > 5 µM | > 1 µM | Activity [3]: Toxic; Activity [4]: Not Active
2 | [3H]COc1c(OC)cc(C(=O)N2CCN(C(=O)c3cc(OC)c(OC)c(OC)c3)C(COC(=O)N(CC)CC)C2)cc1OC (stereo not drawn) | – | – | – | Kin (Mus musculus): 1.02 µL/s/g
3 | COc1cc(C(=O)N2CCN(C(=O)c3cc(OC)c(OC)c(OC)c3)C(CNC(=O)Nc3c(C)cccc3C)C2)cc(OC)c1OC (stereo not drawn) | 32 µM | > 10 µM | > 100 µM | –
4 | CCCN(CCC)C(=O)NCC1CN(C(=O)c2cc(OC)c(OC)c(OC)c2)CCN1C(=O)c1cc(OC)c(OC)c(OC)c1 (stereo not drawn) | > 10 µM | > 10 µM | > 100 µM | –
5 | COc1cc(C(=O)N2CCN(C(=O)c3cc(OC)c(OC)c(OC)c3)C(CNC(=O)OC(C)C)C2)cc(OC)c1OC (stereo not drawn) | 25 µM | 5 µM | > 100 µM | –
6 | CCCN(CCC)C(=O)OCC1CN(C(=O)c2cc(OC)c(OC)c(OC)c2)CCN1C(=O)c1cc(OC)c(OC)c(OC)c1 (stereo not drawn) | – | 0.37 µM | > 100 µM | inhibition at 100 µM [13]: 66%
7 | CCCCCCNC(=O)NCC1CN(C(=O)c2cc(OC)c(OC)c(OC)c2)CCN1C(=O)c1cc(OC)c(OC)c(OC)c1 (stereo not drawn) | 1 µM | > 10 µM | > 100 µM | –

Further lines, with some results ahead:

Row | IC50 [2] | IC50 (Plasma) | SMILES | CC50 [1] | further results
8 | 10 µM | 0.67 µM | CCCCNC(=O)OCC1CN(C(=O)c2cc(OC)c(OC)c(OC)c2)CCN1C(=O)c1cc(OC)c(OC)c(OC)c1 (stereo not drawn) | > 100 µM | –
9 | > 100 µM | 0.158 µM | CCC(=O)OCC1CN(C(=O)c2cc(OC)c(OC)c(OC)c2)CCN1C(=O)c1cc(OC)c(OC)c(OC)c1 (stereo not drawn) | > 100 µM | –
10 | 11 µM | 8 µM | CCN(CC)C(=O)OCC1CN(C(=O)c2cc(OC)c(OC)c(OC)c2)CCN1C(=O)c1cc(OC)c(OC)c(OC)c1 (stereo not drawn) [PMS-601] | > 1000 µM | half-life [5]: 137 min; half-life [6]: 128 min; logP [7]: 0.8; Cmax (Rattus norvegicus [8]): 861 ng/mL; AUC (Rattus norvegicus [9]): 1828 ng·h/mL; Cmax (Rattus norvegicus [10]): 33 ng/mL; AUC (Rattus norvegicus [11]): 177 ng·h/mL; bioavailability [12]: 10.9%
11 | 40 µM | > 10 µM | CCN(CC)C(=O)NCC1CN(C(=O)c2cc(OC)c(OC)c(OC)c2)CCN1C(=O)c1cc(OC)c(OC)c(OC)c1 (stereo not drawn) | > 100 µM | –
12 | – | 1.6 µM | COc1cc(C(=O)N2CCN(C(=O)c3cc(OC)c(OC)c(OC)c3)C(COC(=S)N(C)C)C2)cc(OC)c1OC (stereo not drawn) | > 100 µM | inhibition at 100 µM [13]: 76%
